Test results: ChEMBL document CHEMBL3769392, “Synthesis, antiproliferative activities, and computational evaluation of novel isocoumarin and 3,4-dihydroisocoumarin derivatives” (Eur J Med Chem, 2016)
Converted amounts (≈) assume the structure as drawn.

Experiments:
U-251 = experiment: Antiproliferative activity against human U251 cells after 48 hrs by SRB assay; type: functional; details: U-251, 48 h
In short: (§1)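 Cells kept in RPMI 1640 with 5% FBS and 1% penicillin/streptomycin at 37 °C, 5% CO2, and used at passages 5–12. Seeded at 3 to 5 x 10^4 cells/mL and exposed 48 h to 0.25, 2.5, 25 and 250 µg/mL in DMSO/RPMI (final DMSO ≤ 0.25%). Doxorubicin 0.025–25 µg/mL served as positive control. Fixed with 50% TCA at T0 and at endpoint, SRB protein read at 540 nm. Growth was T0-corrected and GI50 taken by non-linear regression.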

MCF7 = experiment: Antiproliferative activity against human MCF7 cells after 48 hrs by SRB assay; type: functional; details: MCF7, 48 h; in short: as §1
[1] = Antiproliferative activity against human NCI-ADR-RES cells after 48 hrs by SRB assay; type: functional; in short: as §1
786-0 = experiment: Antiproliferative activity against human 786-0 cells after 48 hrs by SRB assay; type: functional; details: 786-0, 48 h; in short: as §1
NCI-H460 [2] = experiment: Antiproliferative activity against human NCI-H460 cells after 48 hrs by SRB assay; type: functional; details: NCI-H460, 48 h; in short: as §1
[3] = Antiproliferative activity against human PC3 cells after 48 hrs by SRB assay; type: functional; details: PC-3, 48 h; in short: as §1
HT-29 = experiment: Antiproliferative activity against human HT-29 cells after 48 hrs by SRB assay; type: functional; details: HT-29, 48 h; in short: as §1
[4] = Cytotoxicity against human HaCaT cells after 48 hrs by SRB assay; type: cell-based; in short: as §1
HaCaT [5] = experiment: Selectivity index, ratio of GI50 for human HaCaT cells to GI50 for human U251 cells; type: functional
HaCaT [6] = experiment: Selectivity index, ratio of GI50 for human HaCaT cells to GI50 for human MCF7 cells; type: functional
HaCaT [7] = experiment: Selectivity index, ratio of GI50 for human HaCaT cells to GI50 for human NCI-ADR-RES cells; type: functional
HaCaT [8] = experiment: Selectivity index, ratio of GI50 for human HaCaT cells to GI50 for human 786-0 cells; type: functional
NCI-H460 [9] = experiment: Selectivity index, ratio of GI50 for human HaCaT cells to GI50 for human NCI-H460 cells; type: functional
HaCaT [10] = experiment: Selectivity index, ratio of GI50 for human HaCaT cells to GI50 for human PC3 cells; type: functional
HaCaT [11] = experiment: Selectivity index, ratio of GI50 for human HaCaT cells to GI50 for human HT-29 cells; type: functional

Row | Compound | GI50 (U-251) [µg/mL] | GI50 (MCF7) [µg/mL] | GI50 [1] [µg/mL] | GI50 (786-0) [µg/mL] | GI50 (NCI-H460 [2]) [µg/mL] | GI50 [3] [µg/mL] | GI50 (HT-29) [µg/mL] | GI50 at 48 h [4] [µg/mL] | RatioGI50 (HaCaT [5]) | RatioGI50 (HaCaT [6]) | RatioGI50 (HaCaT [7]) | RatioGI50 (HaCaT [8]) | RatioGI50 (NCI-H460 [9]) | RatioGI50 (HaCaT [10]) | RatioGI50 (HaCaT [11])
1 | COc1ccc2cc(COCCCc3cccnc3)oc(=O)c2c1 | 28.5 (≈ 87.6 µM) | 26.5 (≈ 81.4 µM) | 28 (≈ 86.1 µM) | 28.6 (≈ 87.9 µM) | 29.6 (≈ 91 µM) | 25 (≈ 76.8 µM) | 25.8 (≈ 79.3 µM) | 26.2 (≈ 80.5 µM) | 0.92 | 0.99 | 0.94 | 0.92 | 0.89 | 1.05 | 1.02
2 | COc1ccc2cc(CCCOCCCc3cccnc3)oc(=O)c2c1 | 26.3 (≈ 74.4 µM) | 23.8 (≈ 67.3 µM) | 19.3 (≈ 54.6 µM) | 28.7 (≈ 81.2 µM) | 25.2 (≈ 71.3 µM) | 26.3 (≈ 74.4 µM) | 25 (≈ 70.7 µM) | 27 (≈ 76.4 µM) | 1.03 | 1.13 | 1.4 | 0.94 | 1.07 | 1.03 | 1.08
3 | CCCCCOCCCc1cc2ccc(OC)cc2c(=O)o1 | 19.4 (≈ 63.7 µM) | 6 (≈ 19.7 µM) | 7.4 (≈ 24.3 µM) | 25.5 (≈ 83.8 µM) | 32 (≈ 105 µM) | 8 (≈ 26.3 µM) | 28.3 (≈ 93 µM) | 5.5 (≈ 18.1 µM) | 0.28 | 0.92 | 0.74 | 0.22 | 0.17 | 0.69 | 0.19
4 | COc1ccc2cc(CCCSc3nnnn3-c3ccccc3)oc(=O)c2c1 | 43.3 (≈ 110 µM) | 45.7 (≈ 116 µM) | ≥ 250 | 51.1 (≈ 130 µM) | ≥ 250 | 144 (≈ 366 µM) | ≥ 250 | ≥ 250 | >5.77 | >5.47 | – | >4.89 | – | >1.73 | –
5 | COc1ccc2cc(CO)oc(=O)c2c1 | 167 (≈ 811 µM) | 32.6 (≈ 158 µM) | 160 (≈ 778 µM) | 37.6 (≈ 182 µM) | 93.2 (≈ 452 µM) | 49.2 (≈ 239 µM) | 80.3 (≈ 389 µM) | 134 (≈ 652 µM) | 0.8 | 4.12 | 0.84 | 3.57 | 1.44 | 2.73 | 1.67
6 | O=c1oc(CO)cc2ccccc12 | ≥ 250 | 89.3 (≈ 507 µM) | ≥ 250 | ≥ 250 | ≥ 250 | 118 (≈ 669 µM) | 168 (≈ 956 µM) | 222 (≈ 1260 µM) | – | 2.49 | – | – | – | 1.88 | 1.32
7 | COc1ccc2cc(CCCn3nnnc3-c3ccccc3)oc(=O)c2c1 | 67.4 (≈ 186 µM) | 75.2 (≈ 208 µM) | ≥ 250 | 224 (≈ 619 µM) | ≥ 250 | 180 (≈ 496 µM) | ≥ 250 | ≥ 250 | >3.71 | >3.32 | – | >1.12 | – | >1.39 | –
8 | COc1ccc2cc(CCCO)oc(=O)c2c1 | 28.9 (≈ 123 µM) | 25.8 (≈ 110 µM) | 28.1 (≈ 120 µM) | 26.9 (≈ 115 µM) | 29.1 (≈ 124 µM) | 25.9 (≈ 111 µM) | 29.1 (≈ 124 µM) | 29 (≈ 124 µM) | 1 | 1.12 | 1.03 | 1.08 | 1 | 1.12 | 1
9 | CCCCCOCCCC1Cc2ccc(OC)cc2C(=O)O1 (racemic) | 32.2 (≈ 105 µM) | 32.3 (≈ 105 µM) | 42.3 (≈ 138 µM) | 31.9 (≈ 104 µM) | 33.7 (≈ 110 µM) | 29.5 (≈ 96.3 µM) | 43.5 (≈ 142 µM) | 32.3 (≈ 105 µM) | 1 | 1 | 0.76 | 1.01 | 0.96 | 1.09 | 0.74
10 | COc1ccc2c(c1)C(=O)OC(CO)C2 (racemic) | ≥ 250 | 250 (≈ 1200 µM) | ≥ 250 | ≥ 250 | ≥ 250 | 175 (≈ 842 µM) | ≥ 250 | ≥ 250 | – | >1 | – | – | – | >1.43 | –
11 | COc1ccc2c(c1)C(=O)OC(CCCSc1nnnn1-c1ccccc1)C2 (racemic) | ≥ 250 | 18.6 (≈ 46.9 µM) | 132 (≈ 333 µM) | ≥ 250 | ≥ 250 | 45.1 (≈ 114 µM) | 13.7 (≈ 34.6 µM) | ≥ 250 | – | >13.44 | >1.89 | – | – | >5.54 | >18.25
12 | COc1ccc2c(c1)C(=O)OC(CCCn1nnnc1-c1ccccc1)C2 (racemic) | 226 (≈ 621 µM) | 28.2 (≈ 77.4 µM) | 142 (≈ 390 µM) | ≥ 250 | 211 (≈ 578 µM) | 23.9 (≈ 65.6 µM) | 31.2 (≈ 85.6 µM) | ≥ 250 | >2.29 | >8.87 | >1.76 | – | >1.19 | > 10.5 | >8.01
13 | O=C1OC(CO)Cc2ccccc21 (racemic) | ≥ 250 | 0.66 (≈ 3.7 µM) | ≥ 250 | ≥ 250 | ≥ 250 | ≥ 250 | ≥ 250 | ≥ 250 | – | >378.79 | – | – | – | – | –
14 | COc1ccc2c(c1)C(=O)OC(CCCO)C2 (racemic) | 135 (≈ 571 µM) | 80.8 (≈ 342 µM) | 93.3 (≈ 395 µM) | 102 (≈ 430 µM) | 136 (≈ 574 µM) | 70.7 (≈ 299 µM) | 132 (≈ 559 µM) | 130 (≈ 551 µM) | 0.97 | 1.12 | 1.4 | 1.28 | 0.96 | 1.84 | 0.99
15 | COc1cccc2c1C(=O)c1c(O)c3c(c(O)c1C2=O)C[C@@](O)(C(=O)CO)C[C@@H]3O[C@H]1C[C@H](N)[C@H](O)[C@H](C)O1 [DOXORUBICIN] | < 0.025 | < 0.025 | 0.14 (≈ 0.258 µM) | 0.025 (≈ 0.046 µM) | < 0.025 | 0.085 (≈ 0.156 µM) | 0.13 (≈ 0.239 µM) | < 0.025 | – | – | – | – | – | – | –
